The source of these data is ChEMBL document CHEMBL4038325, “Opioid Receptor Modulators with a Cinnamyl Group” (J Med Chem, 2017).

The target of data set [1] is T1, Mu-type opioid receptor (Homo sapiens, UniProt P35372). As to the kind of experiment: Agonist activity at recombinant human MOR expressed in HEK293T cells assessed as inhibition of forskolin-stimulated cAMP level at 10 uM preincubated for 15 to 20 mins followed by forskolin addition by GloSensor assay relative to control. The format is functional, cell-based. Particulars: HEK-293T. The method, boiled down:
(§1)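 HEK293T transiently co-transfected (calcium phosphate) with DOR or MOR plus pGloSensor-22F. Cells were loaded with luciferin in HBSS/20 mM HEPES pH 7.4 for 90 min, then given compound in triplicate for 15-20 min at 37°C. Forskolin added (final 10 µM); luminescence read. cAMP signal normalized to forskolin-alone control.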

The target in data set [2] is T2, Kappa-type opioid receptor (Homo sapiens, UniProt P41145). Particulars: HEK-293T, at 10 µM.
In data set [3] the target is T2, Kappa-type opioid receptor. Particulars: HEK-293T, at 10 µM. This is another data set of the same source.
For data set [4], the target named is T1, Mu-type opioid receptor. Particulars: HEK-293T, at 10 µM.
Data set [5] deals with Delta-type opioid receptor (Homo sapiens) (UniProt P41143). Description: Agonist activity at recombinant human DOR expressed in HEK293T cells assessed as inhibition of forskolin-stimulated cAMP level at 10 uM preincubated for 15 to 20 mins followed by forskolin addition by GloSensor assay relative to control. The class given is functional, cell-based. To be noted: HEK-293T. Put shortly:
as §1

The target is the same in data set [6]. As to the kind of experiment: Antagonist activity at recombinant human DOR expressed in HEK293T cells assessed as reduction in DADLE-induced inhibition of forskolin-stimulated cAMP level at 10 uM preincubated for 15 to 20 mins followed by DADLE and forskolin addition by GloSensor assay relative to control. To be noted: HEK-293T. The format is functional, cell-based. The method, boiled down: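 HEK293T transiently expressing DOR plus GloSensor-22F were given compound in triplicate for 15-20 min at 37°C. DADLE (1 µM) was then added, followed by forskolin (10 µM); luminescence read. Signal normalized to % control (agonist + forskolin).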

For data set [7], the target named is T1, Mu-type opioid receptor. The format is functional, cell-based, HEK-293T.
Data set [8] concerns the target T2, Kappa-type opioid receptor. As to the kind of experiment: Agonist activity at recombinant human KOR expressed in HEK293T cells assessed as inhibition of forskolin-stimulated cAMP level preincubated for 15 to 20 mins followed by forskolin addition by GloSensor assay. The class given is functional, cell-based. To be noted: for inhibition: HEK-293T. Put shortly: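 HEK293T transiently transfected with hKOR plus GloSensor-22F plasmid. Compounds (10 µM to 10 pM, triplicate) added for 15-20 min at 37°C, then forskolin added (final 10 µM). Luminescence of live cells normalized to % forskolin-alone control. IC50 from non-linear regression; two independent experiments.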

The test system of data set [9] is Mus musculus. As to the kind of experiment: Analgesic activity in C57BL/6J mouse assessed as tail withdrawal latency at 10 mg/kg by tail flick test. The format is functional, organism-based. The method, boiled down:
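Male C57BL/6J mice, 6-8 weeks, 22-25 g; 5-6 per group. Dosed 10 mg/kg i.p. Distal third of tail immersed in 52 ± 0.5°C water; latency recorded three times per time point by a blinded observer. Latency expressed as % of baseline taken 15 min before dosing, followed over time; area under curve also calculated.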

Data set [10] relates to Mus musculus. As to the kind of experiment: Analgesic activity in C57BL/6J mouse assessed as tail withdrawal latency at 10 mg/kg measured after 30 mins in presence of KOR antagonist norBNI by tail flick test. The format is functional, organism-based. Put shortly:
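Male C57BL/6J mice (5-6/group) received norBNI 10 mg/kg i.p. 30 min before test compound at 10 mg/kg i.p. Tail withdrawal latency in 52 ± 0.5°C water was measured at the 30 min time point, three readings, by a blinded observer.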

For data set [11], the target named is T3, D(2) dopamine receptor (Homo sapiens, UniProt P14416). As to the kind of experiment: Agonist activity at dopamine D2 receptor (unknown origin) at 10 uM. The method, boiled down:
(§2)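 Primary screen, agonist and antagonist modes, each receptor tested separately. Compounds at 10 µM in triplicate; response taken as % inhibition or stimulation relative to control. Compounds giving at least 50% effect were then run over 10 µM to 10 pM to obtain EC50/IC50.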

The target in data set [12] is T3, D(2) dopamine receptor. Description: Antagonist activity at dopamine D2 receptor (unknown origin) at 10 uM. The method, boiled down:
as §2

For data set [13], the target named is Histamine H1 receptor (Homo sapiens) (UniProt P35367). Description: Agonist activity at histamine H1 receptor (unknown origin) at 10 uM. The method, boiled down: as §2
For data set [14] the target is unchanged. As to the kind of experiment: Antagonist activity at histamine H1 receptor (unknown origin) at 10 uM. The method, boiled down: as §2

The source made the active and inactive calls. No cut-off for these calls is given here.

T3 sequence (P14416 whole entry): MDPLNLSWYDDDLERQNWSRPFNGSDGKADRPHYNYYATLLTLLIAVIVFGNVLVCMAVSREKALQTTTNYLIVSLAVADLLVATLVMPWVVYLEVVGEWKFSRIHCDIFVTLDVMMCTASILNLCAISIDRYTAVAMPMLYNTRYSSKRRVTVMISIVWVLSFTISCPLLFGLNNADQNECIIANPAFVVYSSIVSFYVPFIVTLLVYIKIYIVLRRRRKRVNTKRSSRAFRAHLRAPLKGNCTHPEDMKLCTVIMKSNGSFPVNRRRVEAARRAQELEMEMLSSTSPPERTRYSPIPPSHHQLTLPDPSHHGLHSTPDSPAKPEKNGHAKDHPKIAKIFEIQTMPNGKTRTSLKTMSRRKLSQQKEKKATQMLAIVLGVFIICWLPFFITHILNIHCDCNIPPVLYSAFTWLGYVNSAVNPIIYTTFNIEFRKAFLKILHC
T1 sequence (P35372 whole entry): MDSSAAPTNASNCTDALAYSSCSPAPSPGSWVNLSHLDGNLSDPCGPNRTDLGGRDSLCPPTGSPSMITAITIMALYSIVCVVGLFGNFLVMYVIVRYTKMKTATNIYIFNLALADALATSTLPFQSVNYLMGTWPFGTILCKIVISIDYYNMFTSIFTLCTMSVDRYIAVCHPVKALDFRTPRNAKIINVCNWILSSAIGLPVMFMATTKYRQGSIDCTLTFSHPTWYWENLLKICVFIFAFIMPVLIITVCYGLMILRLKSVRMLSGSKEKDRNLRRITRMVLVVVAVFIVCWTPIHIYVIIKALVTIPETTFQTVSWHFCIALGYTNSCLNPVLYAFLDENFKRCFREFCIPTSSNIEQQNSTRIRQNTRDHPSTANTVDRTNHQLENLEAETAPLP
Sequence of Delta-type opioid receptor (Homo sapiens) (P41143 whole entry): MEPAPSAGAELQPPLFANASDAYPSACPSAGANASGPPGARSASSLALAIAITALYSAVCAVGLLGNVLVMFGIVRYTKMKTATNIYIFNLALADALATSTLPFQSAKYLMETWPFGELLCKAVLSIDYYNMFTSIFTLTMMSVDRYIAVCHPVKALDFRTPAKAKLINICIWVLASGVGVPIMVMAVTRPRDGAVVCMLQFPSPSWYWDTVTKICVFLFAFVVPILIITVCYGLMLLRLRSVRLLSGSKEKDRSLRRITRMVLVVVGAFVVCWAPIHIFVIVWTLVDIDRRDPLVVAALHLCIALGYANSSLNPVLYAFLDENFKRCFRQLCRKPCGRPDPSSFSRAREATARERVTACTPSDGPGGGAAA
Sequence of Histamine H1 receptor (Homo sapiens) (P35367 whole entry): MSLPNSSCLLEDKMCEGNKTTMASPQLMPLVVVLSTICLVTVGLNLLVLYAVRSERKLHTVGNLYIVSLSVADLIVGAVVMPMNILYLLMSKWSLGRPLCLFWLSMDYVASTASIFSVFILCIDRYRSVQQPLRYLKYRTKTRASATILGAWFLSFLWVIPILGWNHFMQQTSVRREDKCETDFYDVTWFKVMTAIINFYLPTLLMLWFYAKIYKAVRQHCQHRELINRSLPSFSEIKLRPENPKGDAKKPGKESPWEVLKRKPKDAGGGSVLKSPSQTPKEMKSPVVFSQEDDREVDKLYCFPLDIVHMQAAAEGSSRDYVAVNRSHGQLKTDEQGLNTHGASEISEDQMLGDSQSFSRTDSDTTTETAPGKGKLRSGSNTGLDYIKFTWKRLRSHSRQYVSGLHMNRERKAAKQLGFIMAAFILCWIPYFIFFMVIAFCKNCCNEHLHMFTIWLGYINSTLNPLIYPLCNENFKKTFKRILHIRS
T2 sequence (P41145 whole entry): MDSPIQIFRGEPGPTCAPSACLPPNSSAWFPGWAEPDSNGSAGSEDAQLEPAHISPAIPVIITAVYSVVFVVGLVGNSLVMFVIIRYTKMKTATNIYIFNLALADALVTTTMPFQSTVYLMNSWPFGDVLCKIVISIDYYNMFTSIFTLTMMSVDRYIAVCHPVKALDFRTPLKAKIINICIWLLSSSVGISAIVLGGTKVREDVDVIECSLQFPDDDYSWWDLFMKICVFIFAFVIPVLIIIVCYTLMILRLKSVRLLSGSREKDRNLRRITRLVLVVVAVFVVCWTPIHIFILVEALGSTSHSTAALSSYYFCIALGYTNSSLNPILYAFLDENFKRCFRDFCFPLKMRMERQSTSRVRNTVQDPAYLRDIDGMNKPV

As to `O=C(O)CNC(=O)C(Cc1ccccc1)CN1CCN(c2ccccc2O)CC1` (stereo not drawn), the inhibition entry (at Mu-type opioid receptor [1]; in data set [2]; in data set [3]; at Mu-type opioid receptor [4]) was “inactive” each time.
Consider `CC(C)[C@H](NC(=O)/C(=C/c1ccccc1)CN1CC[C@@](C)(c2cccc(O)c2)[C@@H](C)C1)C(=O)O`, for which the inhibition result in data set [5], in [6], in [2] and in data set [3] was “inactive” throughout. The figures for the IC50 on Mu-type opioid receptor [7] (read-out: IC50) and on Mu-type opioid receptor [7] (read-out: pIC50 (converted)) were 650 nM and 658 to 661 nM, respectively. The inhibition against Mu-type opioid receptor [4] turned out to be 50%.
Take `CC(C)[C@H](NC(=O)/C(=C/c1ccccc1)CN1CCN(c2ccc(O)cc2)CC1)C(=O)O`: the inhibition entry (in data set [8]; on Mu-type opioid receptor [1]; in data set [2]; at Mu-type opioid receptor [4]) was “inactive” in each case.
With `CC(C)[C@H](NC(=O)/C(=C/c1ccccc1)CN1CCN(c2ccc(Cl)cc2)CC1)C(=O)O`, the Activity result in the data set on Mus musculus [9] was “Dose-dependent effect”; on D(2) dopamine receptor [11], “Not Active”. In addition, the IC50 in [8] (read-out: IC50) was 910 nM; in [8] (read-out: pIC50 (converted)) it was 910 to 948 nM. In addition, the inhibition result (on Mu-type opioid receptor [1]; in [5]; in data set [6]; in data set [14]; on Mu-type opioid receptor [4]) was “inactive” throughout. Also, the outcome (with Mus musculus [10]; in data set [13]) was inactive. The “inhibition (INH)” value at D(2) dopamine receptor [12] is recorded as “Not Active”.
Consider `O=C(O)CNC(=O)/C(=C/c1ccccc1)CN1CCN(c2ccc(O)cc2)CC1`, for which the inhibition result (in [8]; at Mu-type opioid receptor [1]; in data set [2]; at Mu-type opioid receptor [4]) was “inactive” each time.
Regarding `CC(C)C[C@H](NC(=O)/C(=C/c1ccccc1)CN1CCN(c2ccc(O)cc2)CC1)C(=O)O`, the inhibition result (in [8]; on Mu-type opioid receptor [1]; in [2]; at Mu-type opioid receptor [4]) was “inactive” in each case.
Turning to `CCCC(NC(=O)/C(=C/c1ccccc1)CN1CCN(c2ccc(O)cc2)CC1)C(=O)O` (stereo not drawn), the inhibition entry (in data set [8]; at Mu-type opioid receptor [1]; in [2]; on Mu-type opioid receptor [4]) was “inactive” throughout.
As for `COc1ccc(N2CCN(CC(Cc3ccccc3)C(=O)NCC(=O)O)CC2)cc1` (stereo not drawn), the inhibition result (on Mu-type opioid receptor [1]; in data set [2]; in [3]; at Mu-type opioid receptor [4]) was “inactive” throughout.
For the molecule `CCCC(NC(=O)/C(=C/c1ccccc1)CN1CC[C@@](C)(c2cccc(O)c2)[C@@H](C)C1)C(=O)O` (stereo partly drawn), the inhibition result in [5], in data set [6], in data set [2] and in data set [3] was “inactive” throughout. Moreover, the values for the IC50 at Mu-type opioid receptor [7] (read-out: IC50) and on Mu-type opioid receptor [7] (read-out: pIC50 (converted)) were 2320 nM and 2320 to 2340 nM, respectively. This molecule also showed an inhibition against Mu-type opioid receptor [4] of 50%.
As to `CCC(C)C(NC(=O)/C(=C/c1ccccc1)CN1CCN(c2ccc(O)cc2)CC1)C(=O)O` (stereo not drawn), the inhibition result (in [8]; on Mu-type opioid receptor [1]; in data set [2]; on Mu-type opioid receptor [4]) was “inactive” throughout.
For the molecule `COc1ccccc1N1CCN(C/C(=C\c2ccccc2)C(=O)NCC(=O)O)CC1`, the inhibition entry (in data set [8]; at Mu-type opioid receptor [1]; in data set [2]; at Mu-type opioid receptor [4]) was “inactive” in each case.
With `COc1cccc(N2CCN(C/C(=C\c3ccccc3)C(=O)NCC(=O)O)CC2)c1`, the inhibition entry (in data set [8]; on Mu-type opioid receptor [1]; in data set [2]; at Mu-type opioid receptor [4]) was “inactive” in each case.
As to `CCC(C)C(NC(=O)/C(=C/c1ccccc1)CN1CC[C@@](C)(c2cccc(O)c2)[C@@H](C)C1)C(=O)O` (stereo partly drawn), the inhibition result in data set [5], in data set [6], in [2] and in data set [3] was “inactive” in each case. Moreover, the results for the IC50 at Mu-type opioid receptor [7] (read-out: IC50) and at Mu-type opioid receptor [7] (read-out: pIC50 (converted)) were 1600 nM and 1600 to 1620 nM, respectively. Besides, the inhibition against Mu-type opioid receptor [4] was 50%.
With `Cc1cccc(Oc2ccc(C(=O)N[C@H](CN3CCN(c4cccc(O)c4)[C@@H](C)C3)C(C)C)cc2)c1`, in [2], the inhibition result was “Active”.
Take `COc1ccc(N2CCN(C/C(=C\c3ccccc3)C(=O)NCC(=O)O)CC2)cc1`: the inhibition entry (in [8]; on Mu-type opioid receptor [1]; in data set [2]; on Mu-type opioid receptor [4]) was “inactive” in each case.
Regarding `COc1ccccc1N1CCN(CCC(C(=O)N(C)C)(c2ccccc2)c2ccccc2)CC1`, the inhibition result on Mu-type opioid receptor [1] is “Active”.
Take `COc1ccccc1N1CCN(CC(Cc2ccccc2)C(=O)NCC(=O)O)CC1` (stereo not drawn): the inhibition entry (at Mu-type opioid receptor [1]; in [2]; in [3]; at Mu-type opioid receptor [4]) was “inactive” each time.
As to `CC(C)C[C@H](NC(=O)/C(=C/c1ccccc1)CN1CC[C@@](C)(c2cccc(O)c2)[C@@H](C)C1)C(=O)O`, the inhibition result in data set [5], in [6], in data set [2] and in data set [3] was “inactive” each time. In addition, the IC50 at Mu-type opioid receptor [7] (read-out: IC50) was 780 nM; at Mu-type opioid receptor [7] (read-out: pIC50 (converted)) it was 782 to 794 nM. The inhibition against Mu-type opioid receptor [4] was found to be 50%.
Take `O=C(O)CNC(=O)/C(=C/c1ccccc1)CN1CCN(c2cccc(O)c2)CC1`: in data set [2], the inhibition entry was “inactive”.
As for `CCOC(=O)C(NC(=O)/C(=C/c1ccccc1)CN1CCN(c2nsc3ccccc23)CC1)C(C)C` (stereo not drawn), the IC50 in data set [8] (read-out: IC50) was 1800 nM; in [8] (read-out: pIC50 (converted)), 1910 to 1980 nM. Moreover, the inhibition result (at Mu-type opioid receptor [1]; in [5]; in [6]; in data set [14]; at Mu-type opioid receptor [4]) was “inactive” in each case. Besides, the Activity result on D(2) dopamine receptor [11] is given as “Not Active”. Moreover, the “inhibition (INH)” value against D(2) dopamine receptor [12] is recorded as “Not Active”. In [13], the outcome was inactive.
As for `C[C@H]1CN(C[C@H](Cc2ccccc2)C(=O)NCC(=O)O)CC[C@@]1(C)c1cccc(O)c1`, the inhibition entry in data set [5], in data set [6], in data set [2] and in [3] was “inactive” throughout. Further, the inhibition against Mu-type opioid receptor [4] turned out to be 50%.
`O=C(O)CNC(=O)C(Cc1ccccc1)CN1CCN(c2ccccc2)CC1` (stereo not drawn): the inhibition entry (at Mu-type opioid receptor [1]; in [2]; in data set [3]; on Mu-type opioid receptor [4]) was “inactive” in each case.
As to `CC1(c2cccc(O)c2)CCN(C/C(=C\c2ccccc2)C(=O)O)CC1`, the inhibition entry in data set [5], in [6], in data set [2] and in data set [3] was “inactive” in each case. The IC50 at Mu-type opioid receptor [7] (read-out: IC50) was 18 nM; on Mu-type opioid receptor [7] (read-out: pIC50 (converted)), 18.6 to 76.6 nM. The molecule also had an inhibition on Mu-type opioid receptor [4] of 50%.
